Assay results taken from ChEMBL document CHEMBL2169816, “Noncyclam tetraamines inhibit CXC chemokine receptor type 4 and target glioma-initiating cells” (J Med Chem, 2012).
Activity calls are given as the source filed them. The rule behind the calls is not given here.

Key:
CD44null [1] = test: Effect on human GBM2 cell differentiation assessed as increase in CD44null cells after 7 days by flow cytometric analysis; format: functional, cell-based
Outline: (§1)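 Patient-derived GBM neurospheres were treated with 1 μM inhibitor for 7 days, then dissociated and blocked 15 min with 10 μg/mL human IgG. Staining was FITC anti-CD44 or IgG2b isotype, 20 min on ice in the dark, then PBS wash and propidium iodide to exclude dying cells. Flow cytometry gave CD44 null fraction and CD44 low/CD44 null ratio.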

CD44null [2] = test: Effect on human GBM1 cell differentiation assessed as increase in CD44null cells after 7 days by flow cytometric analysis; format: functional, cell-based; outline: as §1
[3] = Cytotoxicity against human GBM1 assessed as cell viability after 7 days by trypan blue staining method in presence of CXCL12 relative to control; conditions: GBM1 cells, read-out: Activity
Outline: (§2)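 Dissociated neurospheres (acutase, 3 min) were counted and equal numbers seeded in triplicate per condition. Cells were treated or not with CXCR4 inhibitors (1 μM), with or without CXCL12. After 7 days cells were counted and viability expressed relative to untreated control.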

[4] = Cytotoxicity against human GBM1 assessed as cell viability after 7 days by trypan blue staining method relative to control; conditions: GBM1 cells, read-out: Activity; outline: as §2
[5] = (§3) Toxicity in iv dosed Hsd:ICR(CD-1) mouse measured up to 14 days; format: organism-based; conditions: Hsd:ICR(CD-1), in vivo
Outline: (§4)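 Single iv tail-vein injection in physiological saline (0.9% NaCl) to Hsd:ICR (CD-1) mice; groups of 4 (2 male, 2 female) at doses of 1, 2, 3, 3.5 and 4 mg/kg. Viability/mortality and clinical signs checked during first 30 min and at ~1, 2, 3, 5 h on day 1, then through days 2–15; 14-day observation; body weights recorded; necropsy of all animals.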

Mus musculus [6] = test: as §3; format: organism-based; conditions: in vivo, 336 h; outline: as §4
Mus musculus [7] = test: Toxicity in Hsd:ICR(CD-1) mouse assessed as mortality at 2 mg/kg, iv after 1 min; format: organism-based; parameters: dose 2 mg/kg, route intravenous; conditions: in vivo; outline: as §4
hERG (KCNH2) = hERG (KCNH2) (Homo sapiens, UniProt Q12809); test: Inhibition of human ERG expressed in CHOK1 cells at 10 uM after 5 mins by whole-cell patch clamp assay; format: cell-based; conditions: CHO-K1 cells expressing human ERG
Outline: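 hERG-expressing CHO-K1 cells were tested by automated whole-cell patch-clamp, measuring inhibition of tail current. Compound was applied cumulatively at 0.1, 1 and 10 μM, 5 min each at room temperature. E-4031 served as reference.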

[8] = target: T1, C-X-C chemokine receptor type 4 (Homo sapiens, UniProt P61073); test: Antagonist activity at human recombinant CXCR4 expressed in CHO cells assessed as inhibition of SDF1a-induced electrical impedance by dielectric spectroscopic analysis; format: functional, cell-based
Outline: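 CHO cells expressing recombinant human CXCR4. Antagonist mode: SDF-1a stimulant at 1 nM. Cellular impedance was read by cellular dielectric spectroscopy after incubation at 28 °C. Reference antagonist MIP-II was included. IC50 and KB were derived from concentration–response curves.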

[9] = (§5) Cytotoxicity against human MT4 cells expressing CXCR4 after 5 days by MTT assay; format: cell-based; conditions: MT4 cells expressing CXCR4
Outline: (§6)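 MT-4 cells, infected or not with HIV-1, exposed to a range of compound concentrations and left to proliferate for 5 days. Viable cells were counted by MTT colorimetric read-out. EC50 comes from protection against virus-induced cytopathic effect and CC50 from viability of uninfected cells.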

[10] = tested on: Human immunodeficiency virus 1; test: Antiviral activity against HIV1 infected in MT4 cells expressing CXCR4 assessed as inhibition of virus-induced cytopathic effect after 5 days; format: functional, organism-based; outline: as §6
[11] = target: T1, C-X-C chemokine receptor type 4; conditions: GBM2, 1 uM
[12] = target: T1, C-X-C chemokine receptor type 4; conditions: GBM2, 0.1 uM
[13] = target: T1, C-X-C chemokine receptor type 4; conditions: GBM2, 1 uM; remark: listed apart in the source
[14] = target: T1, C-X-C chemokine receptor type 4; conditions: GBM2, 0.1 uM; remark: listed apart in the source
[15] = target: T1, C-X-C chemokine receptor type 4; conditions: GBM2, 1 uM; remark: listed apart in the source
Mus musculus [16] = test: Toxicity in Hsd:ICR(CD-1) mouse assessed as mortality at 2.5 mg/kg, iv after 1 min; format: organism-based; parameters: dose 2.5 mg/kg, route intravenous; conditions: in vivo
[17] = target: Voltage-gated inwardly rectifying potassium channel KCNH2 (Homo sapiens, UniProt Q12809); test: Inhibition of human ERG expressed in CHOK1 cells after 5 mins by whole-cell patch clamp assay; format: cell-based, CHO-K1
MT4 = test: as §5; format: cell-based; conditions: mt4, 120 h, 120 h; outline: as §6
Mus musculus [18] = test: Toxicity in Hsd:ICR(CD-1) mouse assessed as mortality at 3 mg/kg, iv after 1 min; format: organism-based; parameters: dose 3 mg/kg, route intravenous; conditions: in vivo; outline: as §4
[19] = target: T1, C-X-C chemokine receptor type 4; conditions: GBM2, 1 uM; remark: listed apart in the source
[20] = target: T1, C-X-C chemokine receptor type 4; conditions: GBM2, 0.1 uM; remark: listed apart in the source
[21] = target: T1, C-X-C chemokine receptor type 4; conditions: GBM2, 1 uM; remark: listed apart in the source
[22] = target: T1, C-X-C chemokine receptor type 4; conditions: GBM2, 1 uM; remark: listed apart in the source
GBM1 [23] = test: Effect on human GBM1 cell differentiation xenografted in NOD-SCID mouse assessed as decrease in tumor number incubated for 7 days prior to xenografting measured after 40 days by MRI scanning analysis relative to control; format: functional, cell-based
Outline: (§7)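 GBM1 neurospheres were pretreated in culture for 7 days, then dissociated, counted and checked for viability by trypan blue. 100.000 live cells were stereotactically injected into the right corpus striatum of 9-week-old NOD-SCID mice. At 40 days, contrast MRI (gadolinium-DTPA 0.25 mmol/kg ip) covered the whole brain and tumor volume was quantified.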

GBM1 [24] = test: Effect on human GBM1 cell differentiation xenografted in NOD-SCID mouse assessed as decrease in tumor size incubated for 7 days prior to xenografting measured after 40 days by MRI scanning analysis relative to control; format: functional, cell-based; outline: as §7
[25] = Human immunodeficiency virus 1, MT4, 120 h

T1 sequence (P61073 whole entry): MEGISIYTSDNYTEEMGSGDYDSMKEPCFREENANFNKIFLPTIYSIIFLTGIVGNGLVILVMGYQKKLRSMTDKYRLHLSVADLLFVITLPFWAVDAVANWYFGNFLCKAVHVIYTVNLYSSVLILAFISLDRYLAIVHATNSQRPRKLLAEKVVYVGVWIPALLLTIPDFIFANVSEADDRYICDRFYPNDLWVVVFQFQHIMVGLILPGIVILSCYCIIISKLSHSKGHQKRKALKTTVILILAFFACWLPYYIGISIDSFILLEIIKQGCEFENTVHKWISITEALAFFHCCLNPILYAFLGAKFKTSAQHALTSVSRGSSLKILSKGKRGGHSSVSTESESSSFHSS
Voltage-gated inwardly rectifying potassium channel KCNH2, sequence (Q12809 whole entry): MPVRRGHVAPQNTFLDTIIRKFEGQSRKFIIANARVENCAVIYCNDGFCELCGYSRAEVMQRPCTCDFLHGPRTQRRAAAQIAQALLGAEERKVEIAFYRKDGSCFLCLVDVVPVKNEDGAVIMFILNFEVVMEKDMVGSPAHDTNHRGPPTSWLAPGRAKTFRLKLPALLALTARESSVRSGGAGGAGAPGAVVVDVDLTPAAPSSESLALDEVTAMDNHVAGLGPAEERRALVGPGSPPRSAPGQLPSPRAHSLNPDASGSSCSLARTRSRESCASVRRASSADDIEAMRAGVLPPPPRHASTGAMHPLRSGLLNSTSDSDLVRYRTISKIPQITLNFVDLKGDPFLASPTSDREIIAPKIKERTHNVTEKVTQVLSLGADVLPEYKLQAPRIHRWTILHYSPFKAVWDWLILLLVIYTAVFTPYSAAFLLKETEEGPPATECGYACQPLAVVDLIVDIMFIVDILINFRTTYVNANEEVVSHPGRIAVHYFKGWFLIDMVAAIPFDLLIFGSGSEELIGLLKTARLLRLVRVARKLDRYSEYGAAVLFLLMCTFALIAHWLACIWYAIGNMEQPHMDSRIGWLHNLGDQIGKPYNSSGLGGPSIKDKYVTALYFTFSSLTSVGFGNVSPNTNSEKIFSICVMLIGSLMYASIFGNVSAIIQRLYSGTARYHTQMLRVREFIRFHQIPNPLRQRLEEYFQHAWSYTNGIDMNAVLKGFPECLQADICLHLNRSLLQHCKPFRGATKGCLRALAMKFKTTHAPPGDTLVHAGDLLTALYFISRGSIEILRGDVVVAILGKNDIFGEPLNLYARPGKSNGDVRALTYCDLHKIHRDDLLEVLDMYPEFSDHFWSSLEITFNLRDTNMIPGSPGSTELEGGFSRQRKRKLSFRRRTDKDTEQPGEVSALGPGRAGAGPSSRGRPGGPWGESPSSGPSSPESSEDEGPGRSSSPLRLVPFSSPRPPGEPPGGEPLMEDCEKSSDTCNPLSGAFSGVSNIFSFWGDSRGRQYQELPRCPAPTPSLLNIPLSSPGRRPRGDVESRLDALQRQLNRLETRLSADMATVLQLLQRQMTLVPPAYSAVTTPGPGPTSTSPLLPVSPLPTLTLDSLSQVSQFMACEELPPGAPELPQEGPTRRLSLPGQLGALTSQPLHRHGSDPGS
hERG (KCNH2), sequence (Q12809 whole entry): as above

Row | Compound | Activity (CD44null [1]) | Activity (CD44null [2]) | viability at 168 h [3] | viability at 168 h [4] | MTD at 336 h [5] | MLC (Mus musculus [6]) | IC50 [8] | CC50 at 120 h [9] | EC50 [10, 25] | inhibition [12] | inhibition [13] | inhibition [14] | inhibition [15] | other results
1 | C[C@H]1CCCCN1CCCNCc1ccc(CNCCCN2CCCC[C@@H]2C)cc1.Cl | Active | Active | > 80% | > 80% | 1.5 mg/kg | 2 mg/kg | 1100 nM | > 44000 nM | 137 nM | inactive | inactive | inactive | inactive | Activity (Mus musculus [7]): Toxic; inhibition at 5 min, 10 µM (hERG (KCNH2)): < 25%; inhibition [11]: Active
2 | C[C@@H]1CCCCN1CCCNCc1ccc(CNCCCN2CCCC[C@H]2C)cc1.Cl | – | – | > 80% | > 80% | – | – | 350 nM | > 44000 nM | 125 nM | – | – | – | – | Activity (Mus musculus [16]): Toxic; IC50 [17]: > 100000 nM
3 | CC1CCCCN1CCCNCc1ccc(CNCCCN2CCCCC2C)cc1 (mixture of isomers; 1) | – | – | – | – | – | – | – | – | – | – | – | – | – | CC50 (MT4): > 25 µg/mL; EC50 ([10]; mt4): 19 nM
4 | C[C@@H]1CCCCN1CCCNCc1ccc(CNCCCN2CCCC[C@H]2C)cc1 [listing 1 of 2 here] | Active | Active | – | – | – | – | – | – | – | inactive | inactive | inactive | inactive | –
5 | C[C@@H]1CCCCN1CCCNCc1ccc(CNCCCN2CCCC[C@@H]2C)cc1.Cl (mixture of isomers) | Active | Active | > 80% | > 80% | 2.5 mg/kg | 3 mg/kg | 790 nM | 26000 nM | 139 nM | inactive | Active | inactive | Active | Activity (Mus musculus [18]): Toxic; IC50 [17]: > 100000 nM; inhibition [19]: Active; inhibition [20]: inactive; inhibition [21]: Active; inhibition [22]: inactive
6 | C[C@@H]1CCCCN1CCCNCc1ccc(CNCCCN2CCCC[C@H]2C)cc1 [listing 2 of 2 here] | – | – | – | – | 2 mg/kg | 2.5 mg/kg | – | – | – | – | – | – | – | –
7 | CC1CCCCN1CCCNCc1ccc(CNCCCN2CCCCC2C)cc1 (mixture of isomers; 11) [listing 1 of 2 here] | Active | Active | – | – | – | – | – | – | – | – | – | – | – | Activity (GBM1 [23]): Active; Activity (GBM1 [24]): Active
8 | CC1CCCCN1CCCNCc1ccc(CNCCCN2CCCCC2C)cc1 (mixture of isomers; 11) [listing 2 of 2 here] | – | – | – | – | – | – | – | – | – | – | – | – | – | CC50 (MT4; read-out: CC50): > 44000 nM; EC50 ([10]; mt4): 130 nM
